Several values for one entry are separate records, joined by “and”; a condition that tells them apart may be missing. Equal entries are not always repeated. About 500 (0.14%) of roughly 360,000 compounds were called active.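 Rule for the calls: active = mean inhibition of at least 70% across replicates, with every replicate also reaching that level; inconclusive = mean inhibition reaches 70% but some replicates fall short; inactive = mean inhibition below 70%.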 What follows is part of a selection rich in actives, with near analogues and random picks from the rest. Some compounds were tested as several samples or in several runs, with calls that do not always agree.

This assay deals with Protein S100-A4 (Homo sapiens) (UniProt P26447). Briefly: inhibitors of S100A4-myosin IIA peptide binding, primary screen, biochemical, fluorescence polarization, TAMRA-MyoIIA peptide (AID 652163). The conditions noted are these: at 10.7 µM, stronger effect = higher value. The method, boiled down: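 Compound dosing: one dose per compound; test system: human S100A4 monomer with TAMRA-labelled myosin IIA peptide; probe or stimulus: TAMRA-labelled myosin IIA heavy-chain peptide probe, 5 nM; medium: HEPES buffer with Ca2+, pH 7.2; schedule: 5 min incubation before reading; benchmarks: neutral control DMSO, positive control TFP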
Sequence of Protein S100-A4 (Homo sapiens) (P26447 whole entry, looked up): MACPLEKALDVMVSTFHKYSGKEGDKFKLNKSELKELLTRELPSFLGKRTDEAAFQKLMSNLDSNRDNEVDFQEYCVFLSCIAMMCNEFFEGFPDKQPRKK
Take `C[C@H]1CN([C@@H](C)CO)C(=O)c2cccc(NC(=O)c3ccncc3)c2O[C@@H]1CN(C)C`: the inhibition was 1.35% (inactive).

Regarding `COc1ccccc1S(=O)(=O)N[C@@H]1C=C[C@H](CC(=O)N2CCN(C)CC2)O[C@@H]1CO`, the inhibition was 59.7% (inactive). For `CC(C)NC(=O)N[C@@H]1CC[C@@H](CCNS(=O)(=O)Cc2ccccc2)O[C@@H]1CO` the value was -2.44% (inactive); for `O=C(C[C@@H]1CC[C@@H](NC(=O)Nc2ccc(F)cc2)[C@@H](CO)O1)NCCN1CCCC1`, -3.14% (inactive); for `CN1CCN(C(=O)C[C@H]2CC[C@H]3[C@@H](COC[C@H](O)CN3C(=O)c3ccc(F)cc3)O2)CC1`, -6.97% (inactive). Under `CCCC(=O)Nc1ccc2c(c1)OC[C@H](C)N(CCC(F)(F)F)C[C@@H](C)[C@H](OC)CN(C)C2=O` stands -10.8% (inactive); under `CN(C)C(=O)C[C@H]1C[C@@H]2c3cc(NC(=O)NC4CCCCC4)ccc3O[C@@H]2[C@@H](CO)O1`, 12.2% (inactive); under `COc1cccc(C(=O)Nc2ccc3c(c2)OC[C@H](C)NC[C@H](C)[C@H](OC)CN(C)C3=O)c1`, -5.1% (inactive).

With `C[C@@H]1CN([C@@H](C)CO)C(=O)c2cc(NC(=O)c3ccncc3)ccc2O[C@H]1CN(C)Cc1ccc(C(=O)O)cc1`, the inhibition was 3.13% (inactive). For `O=C(c1cnccn1)N1CC(=O)N2[C@H](C1)[C@@H](c1ccc(C#CC3CCCC3)cc1)[C@@H]2CO` the value was -1.65% (inactive).

As to `CCCN(C)C[C@@H]1Oc2cc(C#Cc3ccc(F)cc3)ccc2S(=O)(=O)N([C@H](C)CO)C[C@H]1C`, the inhibition was -10.2% (inactive). Under `C[C@@H]1CN([C@@H](C)CO)C(=O)c2cccc(NC(=O)Nc3ccccc3)c2O[C@H]1CN(C)Cc1ccccc1` stands -2.48% (inactive); under `CCCN1C[C@@H](C)[C@@H](OC)CN(C)C(=O)c2cc(NC(=O)CC(F)(F)F)ccc2OC[C@H]1C`, -32.9% (inactive); under `Cc1noc(C)c1S(=O)(=O)N(C)C[C@@H]1OCCCC[C@@H](C)Oc2ccc(NS(=O)(=O)c3ccccc3)cc2C(=O)N([C@H](C)CO)C[C@@H]1C`, -6.41% (inactive). As for `C[C@H]1CN([C@@H](C)CO)C(=O)c2cccc(NC(=O)Nc3ccccc3)c2O[C@@H]1CN(C)C(=O)Nc1cccc2ccccc12`, the inhibition was 8.48% (inactive).

As to `CO[C@@H]1CN(C)C(=O)c2cc(NC(=O)c3ccccc3)ccc2OC[C@H](C)N(C(=O)CN(C)C)C[C@H]1C`, the inhibition is -0.975% (inactive). Under `Cc1cccc(S(=O)(=O)N2C[C@@H]3[C@H](c4ccccc42)[C@@H](CO)N3C(=O)c2ccccc2)c1` stands 3.03% (inactive). For `C[C@@H]1CCCCO[C@@H](CN(C)C(=O)C2CCCCC2)[C@@H](C)CN([C@H](C)CO)C(=O)c2cc(NC(=O)c3ccccc3)ccc2O1` the value was 5.47% (inactive).

Take `COc1ccc(CN(C)C[C@H]2Oc3c(NS(=O)(=O)c4ccc(C)cc4)cccc3C(=O)N([C@@H](C)CO)C[C@@H]2C)cc1`: the inhibition was -5.34% (inactive). For `C[C@H](CO)N1C[C@H](C)[C@H](CN(C)S(=O)(=O)c2cccs2)OCCCC[C@H](C)Oc2ccc(NC(=O)CCCN(C)C)cc2C1=O` the value was 1.4% (inactive); for `C[C@@H]1CCCCO[C@H](CN(C)C(=O)c2ccccc2)[C@H](C)CN([C@@H](C)CO)C(=O)c2cc(NC(=O)Nc3ccc4c(c3)OCO4)ccc2O1`, -5.3% (inactive); for `C[C@H](CO)N1C[C@H](C)[C@@H](CN(C)C(=O)NC2CCCCC2)Oc2ccc(NC(=O)c3ccncc3)cc2CC1=O`, 5.06% (inactive). Under `CCC(=O)N1C[C@H](C)[C@H](OC)CN(C)C(=O)c2ccc(NC(=O)Nc3cccc(F)c3)cc2OC[C@@H]1C` stands -17.6% (inactive). For `CNC(=O)C[C@H]1CC[C@@H]2[C@H](COc3ccc(NC(=O)Nc4ccc(F)c(F)c4)cc3C(=O)N2C)O1` the value was -1.52% (inactive); for `CN1c2ccc(-c3cccc(F)c3)cc2[C@H]2[C@H](CCN2C(=O)c2cccc(F)c2)[C@H]1CO`, -3.81% (inactive); for `CNC[C@@H]1Oc2ncc(-c3ccc(F)cc3)cc2C(=O)N([C@H](C)CO)C[C@@H]1C`, 6.49% (inactive).

`COc1ccc(S(=O)(=O)N(C)C[C@H]2Oc3ccc(NC(=O)Nc4c(C)noc4C)cc3C(=O)N([C@@H](C)CO)C[C@@H]2C)cc1`: the inhibition is -9.31% (inactive). Under `C[C@H]1CN([C@@H](C)CO)C(=O)CCCn2cc(nn2)CO[C@@H]1CN(C)S(=O)(=O)c1cccs1` stands 1.44% (inactive) and -0.084% (inactive); under `C[C@@H]1CN([C@H](C)CO)C(=O)CCCn2cc(nn2)CO[C@H]1CN(C)S(C)(=O)=O`, -42.7% (inactive) and 116% (active) and -0.12% (inactive); under `C[C@H]1CN([C@@H](C)CO)C(=O)c2cc(C#CC3CCCC3)cnc2O[C@H]1CN(C)C(=O)c1ccncc1`, 11.5% (inactive). As to `CCCC#Cc1ccc([C@H]2[C@@H](CO)N3C(=O)CN(C(=O)c4ccncc4)C[C@@H]23)cc1`, the inhibition is -18.5% (inactive).

Turning to `CCC(=O)Nc1ccc2c(c1)C(=O)N(C)C[C@H](OC)[C@@H](C)CN(C(=O)c1cnccn1)[C@@H](C)CO2`, the inhibition was 10.3% (inactive). Take `CCOc1ccc(N(CC(=O)NCCc2ccc(F)cc2)S(=O)(=O)c2ccccc2)cc1`: the inhibition is -1.04% (inactive).

As to `COCC#Cc1ccc([C@@H]2[C@H]3CN(C(=O)C4CCOCC4)CC(=O)N3[C@H]2CO)cc1`, the inhibition was 10.1% (inactive). Under `C[C@@H]1CCCCO[C@H](CN(C)Cc2ccccc2)[C@H](C)CN([C@H](C)CO)C(=O)c2cc(NS(=O)(=O)c3ccc(Cl)cc3)ccc2O1` stands -1.24% (inactive); under `CO[C@@H]1CN(C)C(=O)c2cc(NC(=O)c3cc(C)on3)ccc2OC[C@@H](C)N(C(C)=O)C[C@@H]1C`, -1.83% (inactive). Turning to `CNS(=O)(=O)c1ccc2c(c1)[nH]c(=S)n2C`, the inhibition was 82.4% (active). Under `C[C@@H]1CN([C@H](C)CO)C(=O)c2cc(NC(=O)c3ccncc3)ccc2O[C@H]1CN(C)Cc1ccc(Oc2ccccc2)cc1` stands 1.42% (inactive); under `Cc1noc(C)c1NC(=O)N(C)C[C@@H]1OCCCC[C@H](C)Oc2ccc(NC(=O)CCC(F)(F)F)cc2C(=O)N([C@@H](C)CO)C[C@@H]1C`, 5.68% (inactive); under `CC(C)(O)C#Cc1ccc([C@H]2[C@H]3CN(C(=O)c4ccncc4)CCCCN3[C@H]2CO)cc1`, -11.2% (inactive). Under `O=C(Nc1nccs1)[C@@H]1[C@@H](CO)[C@@H]2Cn3c(ccc(-c4cccnc4)c3=O)[C@@H]2N1CC1CC1` stands 5.29% (inactive); under `Cc1noc(C)c1S(=O)(=O)N(C)C[C@H]1OCc2cn(nn2)CCCC(=O)N([C@H](C)CO)C[C@H]1C`, -10.8% (inactive). For `C[C@H](CO)N1C[C@H](C)[C@@H](CN(C)Cc2ccncc2)Oc2cc(Br)ccc2S1(=O)=O`, the inhibition is -8.65% (inactive). For `CC(C)C#Cc1ccc2c(c1)O[C@@H](CN(C)C(=O)NC(C)C)[C@H](C)CN([C@H](C)CO)S2(=O)=O`, the inhibition is 106% (active). With `CO[C@H]1CN(C)C(=O)c2cc(NC(=O)Nc3ccc4c(c3)OCO4)ccc2OC[C@@H](C)NC[C@@H]1C`, the inhibition is 127% (active).

`COc1ccc(CN(C)C[C@@H]2OCCCC[C@H](C)Oc3ccc(NS(=O)(=O)c4ccc(F)cc4)cc3C(=O)N([C@@H](C)CO)C[C@@H]2C)cc1`: the inhibition was -2.85% (inactive). Under `O=C(O)CSc1c2c(nc3cc(C(=O)Nc4cccc(C(F)(F)F)c4)ccc13)CCCC2` stands 71.4% (active); under `CO[C@@H]1CN(C)C(=O)c2cc(NC(=O)Nc3ccc4c(c3)OCO4)ccc2OC[C@@H](C)NC[C@@H]1C`, -4.97% (inactive); under `Cc1noc(C)c1S(=O)(=O)N(C)C[C@@H]1OCCCC[C@H](C)Oc2ccc(NC(=O)NC3CCCCC3)cc2C(=O)N([C@@H](C)CO)C[C@H]1C`, -8.81% (inactive). For `CCn1c(=S)[nH]c2cc(S(=O)(=O)N3CCOCC3)ccc21` the value was -2.43% (inactive); for `Cc1noc(C)c1S(=O)(=O)N(C)C[C@H]1OCCCC[C@H](C)Oc2ccc(NS(=O)(=O)c3ccccc3)cc2C(=O)N([C@H](C)CO)C[C@@H]1C`, 106% (active).

As to `CCCNC(=O)N1CC(=O)N2[C@@H](CO)[C@H](c3ccc(-c4ccc(C)cc4)cc3)[C@@H]2C1`, the inhibition was 14% (inactive). As for `COc1ccccc1-c1cnc2c(c1)C(=O)N([C@@H](C)CO)C[C@H](C)[C@H](CN(C)CC1CCOCC1)O2`, the inhibition is -4.73% (inactive). For `O=C(C[C@@H]1C=C[C@H](NC(=O)CN2CCOCC2)[C@@H](CO)O1)NCc1cccc(F)c1` the value was 12.6% (inactive); for `CCCNC(=O)N[C@@H]1C=C[C@H](CC(=O)NC2CCC2)O[C@H]1CO`, 10% (inactive); for `COc1ccc(CN(C)C[C@H]2Oc3ccc(NS(=O)(=O)c4ccc(C)cc4)cc3C(=O)N([C@@H](C)CO)C[C@H]2C)cc1`, -4.3% (inactive). For `CCCC(=O)N1CC2(C1)CN(C(=O)Nc1cccc(F)c1)[C@@H](CO)c1c2c2ccc(OC)cc2n1C` the value was 14.3% (inactive); for `COc1ccc(CCNC(=O)CN(c2ccccc2)S(=O)(=O)c2ccccc2)cc1`, 0.0805% (inactive). For `CO[C@@H]1CN(C)C(=O)c2ccc(NS(=O)(=O)c3cccc(F)c3)cc2OC[C@H](C)N(C(=O)Cc2cccnc2)C[C@@H]1C` the value was 0.669% (inactive); for `NCC[C@H]1CC[C@H](NC(=O)C2CC2)[C@@H](CO)O1`, 4.1% (inactive).

As to `CC(=O)N1Cc2cc(C(=O)NCc3cc(F)cc(F)c3)nc(-c3cccc(C4=CCCC4)c3)c2[C@@H]1CCO`, the inhibition is -14.1% (inactive). For `C[C@@H]1CN([C@H](C)CO)C(=O)c2cccc(NS(=O)(=O)c3ccc(Cl)cc3)c2O[C@H]1CN(C)C(=O)NC1CCCCC1` the value was 3.25% (inactive).

Source of the values: PubChem BioAssay AID652163 (Broad Institute, 2013).
